STAT3 act: activators of IL-6 induced STAT3 signaling; U3A cells, IL-6 STAT3-luciferase reporter, luminescence; 100% = signal with IL-6 EC80 alone; hit rate 0.91% among 190,000; activation (% of control), % at 5.6 µM;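 active means activation above the screen-wide mean of compound activation plus 3 SD, cut at about 130% in these data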;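 further: 0% = background luminescence of wells with medium and substrate only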
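Test system: human U3A cells carrying STAT3-luciferase construct; control set: IL-6-only wells as 100% reference; timing: compound pre-incubation 1 h before IL-6, then 6 h stimulation at 37 °C; also added: IL-6 stimulus at 33 ng/mL final; evaluation: % activation versus median of IL-6-stimulated wells; detection: reporter luminescence signal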
STAT3 blocker: reduces IL-6 driven STAT3 reporter signal. U3A cells, IL-6 STAT3-luciferase reporter, luminescence; host cell line lacks STAT1. inhibition, % at 5.5 µM. hit rate 0.89% among 190,000;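 active means inhibition above the mean inhibition across all screened compounds plus 3 SD, cut at about 44% in these data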;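 further: 0% = DMSO only wells and 100% = 100 µM nifuroxazide control wells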
C8 TRAIL sens: sensitizes caspase-8 expressing cells to TRAIL; NB7+C8 cells + TRAIL, ATPlite viability luminescence; inhibition (viability loss, TRAIL sensitization), % at 10 µM; hit rate 1% among 360,000; AID 624354;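 active means compounds causing at least 50% loss of cell viability in the single-dose screen, relative to plate controls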
PPC-1+TRAIL kill: compounds killing PPC-1 cancer cells with TRAIL present (potentiator screen, no TRAIL-free arm). PPC-1 cells + TRAIL, ATPLite viability luminescence. cell killing (% activity), % at 4 µM or 5 µM. hit rate 0.41% among 220,000. AID 1443;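 active means cell killing above 50% in the first pass at 4 µM, then a duplicate retest at 5 µM averaging 50% or more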;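 further: plate controls were cells with TRAIL plus DMSO for no effect and medium-only wells lacking cells for full effect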
STAT1 blocker: reduces IFN-gamma driven STAT1 reporter signal. AID 920. NIH 3T3 STAT1-luciferase reporter, luminescence. hit rate 0.35% among 200,000. inhibition, % at 5.5 µM;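 active means inhibition above a set limit, the mean inhibition across all tested compounds plus 3 SD, cut at about 34% in these data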;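 further: 0% = IFN-gamma with DMSO and 100% = IFN-gamma with 300 µM nifuroxazide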
Starred values were filed as active, the others as inactive; x = no result given. The list is not random: actives were taken first. Their share in the collection is about 1.8%.

SMILES	STAT3 act	STAT3 blocker	C8 TRAIL sens	PPC-1+TRAIL kill	STAT1 blocker
CCCCCc1ccc(-c2ccc(/C=C/C(=O)O)cc2)nc1	71	34	82*	44	-12
CCOc1cnn(-c2cc(Oc3ccc(C)cc3)ncn2)c(=O)c1Cl	94	14	-2	-16	-11
COc1ccc(-n2ncc3c(N4CCCCC4)ncnc32)cc1	13	107*	89*	x	72*
O=C(CC[C@H]1O[C@@H](n2ccc(=O)[nH]c2=O)[C@H](O)[C@@H]1O)NCc1ccccc1	x	x	-21	x	x
CCCCOc1ccc(C2(C(=O)O)CCCC2)cc1	101	3	-2	-9	-8
O=C(Nc1ccc2c(c1)OCCO2)c1ccc(Br)cc1	x	x	52*	x	x
Cc1c(NC(=O)COC(=O)c2cc(-c3ccc(-c4ccccc4)cc3)nc3ccccc23)c(=O)n(-c2ccccc2)n1C	105	-11	87*	81*	-51
O=C1CN(CC(=O)Nc2cccc(Cl)c2Cl)c2ccccc2N1	149*	-58	-25	12	6
O=C1c2ccccc2CN2C(=O)c3ccccc3CN12	x	x	-27	x	x
O=C(CN1CCN(S(=O)(=O)c2ccc(F)cc2)CC1)Nc1ccc(Cl)c(C(F)(F)F)c1	104	3	60*	0	2
Cc1ccc(C(=O)O/N=C(\N)c2ccc(Br)cc2)cc1C	88	19	86*	42	-22
O=C(Cn1cnc2c(NC(=O)OCc3ccccc3)ncnc21)NCc1ccccn1	x	x	11	x	x
COc1ccc(C(=O)Nc2ccc3ccccc3c2)cc1	x	x	69*	x	x
C=C1C(=O)C23C(O)C1CCC2C12CCCC(C)(COC(C)=O)C1C(O)C3(O)OC2 (stereo not given)	x	x	74*	x	x
COc1ccc(C2C(C(=O)N3CCC(C)CC3)c3ccccc3C(=O)N2C)cc1 (stereo not given)	105	-4	54*	3	-4
O=S1(=O)CC(N2CCCC2)CN1Cc1cn(Cc2ccc(Cl)cc2)nn1 (stereo not given)	x	x	4	x	x
CCCNC(=O)c1cc(C2CCCN(C(=O)c3ccc(OC)cc3)C2)on1 (stereo not given)	x	x	-10	x	x
CN(CC(=O)Nc1c(Cl)cccc1Cl)C(=O)CCC(=O)c1ccccc1	x	x	-11	x	x
O=C(CSc1nnc(NC(=O)c2ccccc2F)s1)NC1CCCC1	x	x	38	x	x
Cc1cc(C)c(OCCCNC2CCCC2)c(Br)c1	x	x	12	x	x
CCCCCc1c(-c2ccc(OC)cc2)ncn1CCc1ccccc1OC	x	x	37	x	x
CCOC(=O)C1=C(O)/C(=C/c2ccc(-c3ccccc3C(=O)O)o2)SC1=Nc1ccc(C)cc1	x	x	9	x	x
CCn1cc(Cl)c(C(=O)N2N=C(c3ccc4ccccc4c3)CC2c2ccccc2O)n1 (stereo not given)	102	-4	4	13	0
Cc1ccccc1Nc1nn2c(=O)c3ccccc3nc2s1	95	8	50*	41	-41
Nc1nonc1N/N=C\c1ccccc1	x	x	0	0	x
SMILES	STAT3 act	STAT3 blocker	C8 TRAIL sens	PPC-1+TRAIL kill	STAT1 blocker
CN(c1ccccc1)S(=O)(=O)c1cccc(NC(=O)c2cc3ccccc3oc2=O)c1	x	x	-11	2	x
Cc1ccccc1C(=O)N1CCN(c2ccc(NC(=O)c3ccc([N+](=O)[O-])o3)cc2)CC1	x	x	71*	x	x
COc1cccc(C(=O)/C=C/Nc2cc(C)ccc2O)c1	124	-25	55*	16	-37
O=C(N=c1nc2ccccn2s1)c1ccccc1	x	x	84*	84*	x
COc1ccc(C(CNC(=O)c2cccc(NS(=O)(=O)c3ccc(C)c(F)c3)c2)N2CCOCC2)cc1 (stereo not given)	x	x	-3	x	x
Cc1cc(NC(=O)c2ccc(C(C)(C)C)cc2)no1	x	x	70*	x	x
CC(C)Cn1c(N)c(C(=O)COC(=O)c2ccc(O)cc2)c(=O)n(C)c1=O	100	1	3	11	4
CC1=NN(C(N)=S)C(=O)C1N=Nc1c(C)n(C)n(-c2ccccc2)c1=O (stereo not given)	x	x	6	x	x
CCCC(=O)N1CCN(c2ccc(NC(=O)c3ccc([N+](=O)[O-])o3)cc2Cl)CC1	101	4	59*	36	-28
CC(C)(C)c1ccc(C(O)CCCN2CCC(C(O)(c3ccccc3)c3ccccc3)CC2)cc1 (stereo not given)	104	-2	60*	32	8
Cc1nnc(NC(=O)c2ccc3ccccc3n2)s1	136*	-34	31	30	-45
CC(=NNC(=O)c1ccccc1N)c1ccccc1O	x	x	54*	x	x
CC(=O)Nc1ccc(NC(=O)CSc2nnc(NC(=O)c3ccccc3F)s2)cc1	x	x	66*	x	x
COc1cc2c(c(O)c1OC)C1Cc3ccc(OC)c(OC)c3CN1CC2 (stereo not given)	x	x	0	x	x
COc1ccccc1C(=O)NNC(=O)c1nn(Cc2ccccc2)c(=O)c2ccccc12	135*	-38	16	1	9
Cc1oc2c(c1C(=O)c1ccccc1)C(=O)C(=O)c1ccccc1-2	82	24	97*	17	1
c1ccc(-c2cc(-c3nn4c(-c5ccco5)nnc4s3)c3ccccc3n2)cc1	101	0	15	14	2
CCC(=O)Nc1ccc(C2C(=O)c3ccccc3C2=O)cc1	x	x	73*	x	x
CCc1nc2ccc(C(=O)Nc3ccc4c(c3)OCC(=O)N4)cn2c1N(CC)Cc1cccc(Br)c1	x	x	4	x	x
CC(=O)OCC1=C[C@@H]2OC(=O)C3=CO[C@@H](O[C@@H]4O[C@H](CO)[C@@H](O)[C@H](O)[C@H]4O)[C@H]1[C@@H]32	x	x	3	x	x
O=C(O)c1cccc(N/N=C/c2ccc(OC(F)(F)F)cc2)c1	x	x	21	x	x
Cc1ccc(Nc2nc(NCc3ccco3)c3ccccc3n2)cc1	85	23	71*	20	6
O=c1[nH]c(CCl)nc2cc(-c3ccc(F)cc3)sc12	x	x	81*	x	x
COc1ccc(C=NNC(=O)CCCC(=O)NN=Cc2ccc(OC)c(OC)c2)cc1OC	x	x	1	x	x
O=C1/C(=C/c2ccncc2)CCc2ccccc21	x	x	21	20	x
SMILES	STAT3 act	STAT3 blocker	C8 TRAIL sens	PPC-1+TRAIL kill	STAT1 blocker
COc1ccc(-n2c(C)cc(/C=C3\C(=N)N4N=C(CC(=O)N5CCOCC5)SC4=NC3=O)c2C)cc1	x	x	12	x	x
CCOC(=O)Cn1cc(Cn2c3ccccc3c(=O)n2C(C)C)nn1	x	x	-5	x	x
NC(=S)NN=C1c2cc(OCCN3CCOCC3)ccc2-c2ccc(OCCN3CCOCC3)cc21	x	x	84*	x	x
Cc1cc(C(=O)Nc2ccccc2[N+](=O)[O-])cs1	x	x	-7	x	x
O=C(Nc1cccc(C(=O)NC2CC2)c1)c1ccc(Cl)c(S(=O)(=O)N2CCOCC2)c1	x	x	-1	x	x
O=C1C(=Cc2ccc(F)cc2)CCc2ccccc21	x	x	80*	x	x
COc1ccc(NC(=S)Nc2ccc(S(=O)(=O)N3CCOCC3)cc2)c(OC)c1	101	2	-4	-16	6

Source: PubChem BioAssay
